Results published in PubChem BioAssay AID635 (SRMLSC, 2007).

system: E. coli BW25113 growth inhibition, OD615; test: growth inhibition of wild-type E. coli BW25113 pool, dose response, OD615 (AID 635); details: pooled mutant strains
Summary of the method: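 times: 20 h, 37 °C growth with compound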

Point of comparison: `CC(=O)OCC1=C(C(=O)O)N2C(=O)[C@@H](NC(=O)Cc3cccs3)[C@H]2SC1`, IC50 10.5 µM. Against it:
- C=CCNc1ncnc2c1[nH]c1ccc(C)cc12 — 4-fold higher, 41.7 µM
- COc1c(N2CCNC(C)C2)c(F)cc2c(=O)c(C(=O)O)cn(C3CC3)c12 (centres undefined) — lower, < 0.195 µM
- CCCCOc1ccc(NC2=NC3(CCCCC3)N=C(N)N2)cc1 — 3.9-fold higher, 41 µM
- COc1ccc(OCC(O)CNc2ccc(Br)cc2)cc1 (centres undefined) — 9.7-fold higher, 102 µM
- CN1CCN(c2c(F)cc3c(=O)c(C(=O)O)cn4c3c2SCC4)CC1 — 9.5-fold lower, 1.11 µM
- c1ccc(-c2cccc(-c3ccccn3)n2)nc1 — 4-fold higher, 41.8 µM
- CC(=O)c1c(C)n([O-])c2ccccc2[n+]1=O — 4.6-fold higher, 48.6 µM
- NC1C2CN(c3nc4c(cc3F)c(=O)c(C(=O)O)cn4-c3ccc(F)cc3F)CC12 (centres undefined) — 1800-fold lower, 0.006 µM
- CCn1cc(C(=O)NCc2ccc3c(c2)OCO3)c(=O)c2cc(F)c(N3CCN(C)CC3)cc21 — 2.7-fold higher, 28.6 µM
- CCn1cc(C(=O)O)c(=O)c2cc(F)c(N3CCN(C(=O)Nc4ccccc4)CC3)cc21 — 2.6-fold lower, 4.05 µM
- CCC(=O)N1CCN(c2cc3c(cc2F)c(=O)c(C(=O)O)cn3CC)CC1 — 2.6-fold lower, 4.01 µM
- Oc1c(CN2CCCCC2)cc(Br)c2cccnc12 — 3.6-fold higher, 37.5 µM
- COc1cc(Cc2cnc(N)nc2N)cc(OC)c1OC — 18-fold lower, 0.595 µM
- O=c1ccsn1Cc1ccccc1 — 3.3-fold higher, 34.6 µM
- O=S1(=O)Nc2c(ccc3cccnc23)-c2ccccc21 — 1.9-fold higher, 20.3 µM
- CCCCNc1cc(C)nc(NCc2ccccc2)n1 — 9.4-fold higher, 98.5 µM
- CN(C)[C@@H]1C(=O)C(C(N)=O)=C(O)[C@@]2(O)C(=O)C3=C(O)c4c(O)ccc(Cl)c4[C@@H](O)[C@H]3C[C@@H]12 — 18-fold lower, 0.579 µM
- CO[C@@]1(NC(=O)Cc2cccs2)C(=O)N2C(C(=O)O)=C(COC(N)=O)CS[C@@H]21 — within 1.5-fold, 9.78 µM
